ChEMBL document CHEMBL1817593, “C5'-Alkyl Substitution Effects on Digitoxigenin α-l-Glycoside Cancer Cytotoxicity” (ACS Med Chem Lett, 2011)
pIC50: −log10 of the molar value.

How the values were obtained:
[1] = test system: NCI-H460; experiment: Induction of apoptosis in human NCI-H460 cells in serum free medium at 50 nM after 12 hrs by Hoechst 33342/propidium iodide staining based fluorescence microscopy; format: functional
Summary of the method: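 NCI-H460 cells exposed to a single 50 nM concentration for 12 h. Cells stained with Hoechst 33342 and propidium iodide. Blue cells with condensed or fragmented nuclei were scored as apoptotic and red, ruptured cells as necrotic. Result given as % apoptotic cell death; N = 6, one-way ANOVA.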

[2] = test system: NCI-H460; experiment: Cytotoxicity against human NCI-H460 cells assessed as cell death in serum free medium at 10 nM after 12 hrs by Hoechst 33342/propidium iodide staining based fluorescence microscopy; format: functional
Summary of the method: (§1)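 NCI-H460 human lung cancer cells exposed 12 h to 10 nM–10 μM drug, including a 50 nM single-concentration test. Nuclei were stained with Hoechst 33342 and necrotic cells with propidium iodide. Apoptotic cells were scored by condensed or fragmented blue nuclei and necrotic cells by red PI staining. Total cell death (apoptosis plus necrosis) was recorded; N = 6.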

[3] = test system: NCI-H460; experiment: Cytotoxicity against human NCI-H460 cells assessed as cell death in serum free medium at 25 nM after 12 hrs by Hoechst 33342/propidium iodide staining based fluorescence microscopy; format: functional; summary of the method: as §1
[4] = test system: NCI-H460; experiment: Cytotoxicity against human NCI-H460 cells assessed as cell death in serum free medium at 50 nM after 12 hrs by Hoechst 33342/propidium iodide staining based fluorescence microscopy; format: functional; summary of the method: as §1
[5] = test system: NCI-H460; experiment: Cytotoxicity against human NCI-H460 cells assessed as cell death in serum free medium at 75 nM after 12 hrs by Hoechst 33342/propidium iodide staining based fluorescence microscopy; format: functional; summary of the method: as §1
[6] = test system: NCI-H460; experiment: Cytotoxicity against human NCI-H460 cells assessed as cell death in serum free medium at 100 nM after 12 hrs by Hoechst 33342/propidium iodide staining based fluorescence microscopy; format: functional; summary of the method: as §1
[7] = test system: NCI-H460; experiment: Cytotoxicity against human NCI-H460 cells assessed as cell death in serum free medium at 250 nM after 12 hrs by Hoechst 33342/propidium iodide staining based fluorescence microscopy; format: functional; summary of the method: as §1
[8] = test system: NCI-H460; experiment: Cytotoxicity against human NCI-H460 cells assessed as cell death in serum free medium at 500 nM after 12 hrs by Hoechst 33342/propidium iodide staining based fluorescence microscopy; format: functional; summary of the method: as §1
[9] = test system: NCI-H460; experiment: Cytotoxicity against human NCI-H460 cells assessed as cell death in serum free medium at 1000 nM after 12 hrs by Hoechst 33342/propidium iodide staining based fluorescence microscopy; format: functional; summary of the method: as §1
[10] = test system: NCI-H460; experiment: Cytotoxicity against human NCI-H460 cells assessed as cell death in serum free medium at 10000 nM after 12 hrs by Hoechst 33342/propidium iodide staining based fluorescence microscopy; format: functional; summary of the method: as §1
[11] = test system: NCI-H460; experiment: Induction of apoptosis in human NCI-H460 cells in serum free medium after 12 hrs by Hoechst 33342/propidium iodide staining based fluorescence microscopy; format: functional, cell-based; conditions: for pIC50: NCI-H460, 12 h
Summary of the method: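 NCI-H460 cells treated for 12 h at 10 nM to 10 μM. Total cell death (apoptosis plus necrosis) scored by Hoechst 33342/propidium iodide staining, with N = 6 and two-way ANOVA. IC50 obtained by nonlinear regression. Table values are the mean of three independent experiments with duplicate determinations.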

[12] = test system: NCI-H460; experiment: Ratio of digitoxin IC50 to compound IC50 for human NCI-H460 cells after 12 hrs by Hoechst 33342/propidium iodide staining based fluorescence microscopy; format: functional
[13] = test system: NCI-H460; experiment: Cytotoxicity against human NCI-H460 cells assessed as cell viability at 1 nM after 48 hrs by MTT assay; format: functional; conditions: NCI-H460, 48 h, read-out: Activity
Summary of the method: (§2)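 Viability of NCI-H460 cells was measured by MTT (mitochondrial enzymatic activity) after 48 h exposure, within a dose series spanning 1 nM–10 μM. N = 9, analysed by two-way ANOVA.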

[14] = test system: NCI-H460; experiment: Cytotoxicity against human NCI-H460 cells assessed as cell viability at 10 nM after 48 hrs by MTT assay; format: functional; conditions: NCI-H460, 48 h, read-out: Activity; summary of the method: as §2
[15] = test system: NCI-H460; experiment: Cytotoxicity against human NCI-H460 cells assessed as cell viability at 25 nM after 48 hrs by MTT assay; format: functional; conditions: NCI-H460, 48 h, read-out: Activity; summary of the method: as §2
[16] = test system: NCI-H460; experiment: Cytotoxicity against human NCI-H460 cells assessed as cell viability at 50 nM after 48 hrs by MTT assay; format: functional; conditions: NCI-H460, 48 h, read-out: Activity; summary of the method: as §2
[17] = test system: NCI-H460; experiment: Cytotoxicity against human NCI-H460 cells assessed as cell viability at 100 nM after 48 hrs by MTT assay; format: functional; conditions: NCI-H460, 48 h, read-out: Activity; summary of the method: as §2
[18] = test system: NCI-H460; experiment: Cytotoxicity against human NCI-H460 cells assessed as cell viability at 500 nM after 48 hrs by MTT assay; format: functional; conditions: NCI-H460, 48 h, read-out: Activity; summary of the method: as §2
[19] = test system: NCI-H460; experiment: Cytotoxicity against human NCI-H460 cells assessed as cell viability at 1000 nM after 48 hrs by MTT assay; format: functional; conditions: NCI-H460, 48 h, read-out: Activity; summary of the method: as §2
[20] = test system: NCI-H460; experiment: Cytotoxicity against human NCI-H460 cells assessed as cell viability after 48 hrs by MTT assay; format: functional; conditions: NCI-H460, 48 h
Summary of the method: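 NCI-H460 cells were exposed to drug for 48 h, and viability was read by MTT as mitochondrial enzymatic activity. GI50 was derived from dose-response curves (1 nM–10 μM). Values are from three independent experiments with duplicate determinations, given with standard error of the mean.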

[21] = test system: NCI-H460; experiment: Growth inhibition of human NCI-H460 cells after 48 hrs by MTT assay; format: functional
Summary of the method: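 NCI-H460 viability measured by MTT (mitochondrial enzymatic activity) after 48 h exposure at 1 nM to 10 μM. GI50 derived from dose-response curves, with N = 9 and two-way ANOVA. Values are the mean of three independent experiments with duplicate determinations.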

Row | SMILES | Activity [1] [%] | Activity [2] [%] | Activity [3] [%] | Activity [4] [%] | Activity [5] [%] | Activity [6] [%] | Activity [7] [%] | Activity [8] [%] | Activity [9] [%] | Activity [10] [%] | Activity [11] | pIC50 [11] | viability at 0.001 µM [13] [%] | viability at 0.01 µM [14] [%] | viability at 0.025 µM [15] [%] | viability at 0.05 µM [16] [%] | viability at 0.1 µM [17] [%] | viability at 0.5 µM [18] [%] | viability at 1 µM [19] [%] | GI50 [20] [nM] | further results
1 | C[C@@H]1O[C@@H](O[C@H]2CC[C@@]3(C)[C@H](CC[C@@H]4[C@@H]3CC[C@]3(C)[C@@H](C5=CC(=O)OC5)CC[C@]43O)C2)[C@H](O)[C@H](O)[C@H]1O | 41.603 | 16.47 | 24.53 | 48.79 | 78.16 | 89.5 | 100 | 100 | 100 | 100 | Dose-dependent effect | 7.29 | 77.8 | 11.8 | 8.72 | 7.16 | 6.11 | 5.81 | 5.46 | 2.1 | Ratio IC50 [12]: 4; GI50 [21]: Dose-dependent effect; GI50 ([21]; NCI-H460, 48 h): 2 nM
2 | CC[C@@H]1O[C@@H](O[C@H]2CC[C@@]3(C)[C@H](CC[C@@H]4[C@@H]3CC[C@]3(C)[C@@H](C5=CC(=O)OC5)CC[C@]43O)C2)CC[C@H]1O | 18.75 | 13.46 | 19.43 | 22.56 | 39.69 | 69.05 | 87.87 | 99.58 | 100 | 100 | Dose-dependent effect | 7.06 | 73.3 | 20.6 | 9.23 | 8.21 | 6.81 | 5.41 | 4.5 | 2.19 | GI50 [21]: Dose-dependent effect; GI50 ([21]; NCI-H460, 48 h): 2 nM
3 | CCC[C@@H]1O[C@@H](O[C@H]2CC[C@@]3(C)[C@H](CC[C@@H]4[C@@H]3CC[C@]3(C)[C@@H](C5=CC(=O)OC5)CC[C@]43O)C2)[C@H](O)[C@H](O)[C@H]1O | 15.692 | 15.86 | 20.15 | 23.16 | 34.1 | 52.06 | 84.94 | 100 | 100 | 100 | Dose-dependent effect | 6.94 | 81.4 | 39.3 | 16.1 | 9.27 | 7.06 | 5.87 | 5.81 | 4.88 | GI50 [21]: Dose-dependent effect; GI50 ([21]; NCI-H460, 48 h): 5 nM
4 | CC[C@@H]1O[C@@H](O[C@H]2CC[C@@]3(C)[C@H](CC[C@@H]4[C@@H]3CC[C@]3(C)[C@@H](C5=CC(=O)OC5)CC[C@]43O)C2)[C@H](O)[C@H](O)[C@H]1O | 30.625 | 15.02 | 24.93 | 42.16 | 71.83 | 80.15 | 98.51 | 100 | 100 | 100 | Dose-dependent effect | 7.24 | 73.2 | 20 | 10.3 | 8.28 | 6.64 | 6.13 | 5.71 | 2.14 | GI50 [21]: Dose-dependent effect; GI50 ([21]; NCI-H460, 48 h): 2 nM
5 | CC(C)[C@@H]1O[C@@H](O[C@H]2CC[C@@]3(C)[C@H](CC[C@@H]4[C@@H]3CC[C@]3(C)[C@@H](C5=CC(=O)OC5)CC[C@]43O)C2)[C@H](O)[C@H](O)[C@H]1O | 15.425 | 12.81 | 19.33 | 24.42 | 37.08 | 45.94 | 73.97 | 100 | 100 | 100 | Dose-dependent effect | 6.89 | 77.4 | 47.3 | 35 | 22.8 | 9.88 | 6.11 | 5.76 | 6.32 | GI50 [21]: Dose-dependent effect; GI50 ([21]; NCI-H460, 48 h): 6 nM
6 | CC(C)C[C@@H]1O[C@@H](O[C@H]2CC[C@@]3(C)[C@H](CC[C@@H]4[C@@H]3CC[C@]3(C)[C@@H](C5=CC(=O)OC5)CC[C@]43O)C2)[C@H](O)[C@H](O)[C@H]1O | 9.9487 | 12.15 | 14.36 | 17.66 | 24.5 | 36.73 | 68.62 | 100 | 100 | 100 | Dose-dependent effect | 6.78 | 82.4 | 57.7 | 40.6 | 26.1 | 12.4 | 6.69 | 5.9 | 13.4 | GI50 [21]: Dose-dependent effect; GI50 ([21]; NCI-H460, 48 h): 13 nM
